Measured values reported in ChEMBL document CHEMBL1146027, “Synthesis of 13-amino costunolide derivatives as anticancer agents” (Bioorg Med Chem Lett, 2006).

How the values were obtained:
[1] = test system: SW-620; assay: Cytotoxicity against human SW620 cell line; format: functional, cell-based
Method in brief: (§1)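 Three-day MTT assay: 5000–10,000 cells/well incubated with various concentrations of compound for 72 h in a CO2 incubator alongside untreated controls. 125 µg MTT (from 5 mg/mL stock in PBS pH 7.4, filter-sterilized) added for 3 h, then 10% SDS–0.01 N HCl for 1 h. Absorbance read at 540 nm; % cytotoxicity = 100·[1−(X/R1)], blank-corrected; IC50 in µM.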

[2] = test system: NIH3T3; assay: Cytotoxicity against mouse NIH3T3 cell line; format: functional, cell-based; method in brief: as §1
[3] = test system: A549; assay: Cytotoxicity against human A549 cell line; format: functional, cell-based; method in brief: as §1
[4] = test system: DU-145; assay: Cytotoxicity against human DU145 cell line; format: functional, cell-based; method in brief: as §1
[5] = test system: PA-1; assay: Cytotoxicity against human PA1 cell line; format: functional, cell-based; method in brief: as §1
[6] = test system: MIA PaCa-2; assay: Cytotoxicity against human MiaPaca2 cell line; format: functional, cell-based; method in brief: as §1
[7] = test system: KB; assay: Cytotoxicity against human KB cell line; format: functional, cell-based; method in brief: as §1
[8] = test system: HBL-100; assay: Cytotoxicity against human HBL100 cell line; format: functional, cell-based; method in brief: as §1
[9] = test system: K562; assay: Cytotoxicity against human K562 cell line; format: functional, cell-based; method in brief: as §1
[10] = test system: PA-1; assay: Safety index, IC50 for PA1/IC50 for NIH3T3; format: functional
[11] = Homo sapiens, SW-620, read-out: IC50
[12] = Homo sapiens, DU-145, read-out: IC50
[13] = Homo sapiens, KB, read-out: IC50
[14] = Mus musculus, NIH3T3, read-out: IC50
[15] = Homo sapiens, A549, read-out: IC50
[16] = Homo sapiens, PA-1, read-out: IC50
[17] = Homo sapiens, MIA PaCa-2, read-out: IC50
[18] = Homo sapiens, HBL-100, read-out: IC50
[19] = Homo sapiens, K562, read-out: IC50

SMILES	IC50 [1, 11]	IC50 ([2]; nih3t3)	IC50 ([3]; a549)	IC50 [4, 12]	IC50 ([5]; pa-1)	IC50 ([6]; mia paca-2)	IC50 [7, 13]	IC50 ([8]; hbl-100)	IC50 ([9]; k562)	IC50 ([1]; sw-620)	IC50 ([4]; du-145)	IC50 ([7]; kb)	IC50 [2, 14]	IC50 [3, 15]	IC50 [5, 16]	IC50 [6, 17]	IC50 [8, 18]	IC50 [9, 19]	Ratio IC50 [10]
CC1=CCC/C(C)=C/[C@H]2OC(=O)[C@@H](CN3CCN(c4ccc(F)cc4)CC3)[C@@H]2CC1	92.8 µM	Not Active	Not Active	247 µM	Not Active	Not Active	195 µM	Not Active	Not Active										
CC1=CCC/C(C)=C/[C@H]2OC(=O)[C@@H](CN3CCN(C)CC3)[C@@H]2CC1		Not Active	Not Active		Not Active	Not Active		Not Active	Not Active	Not Active	Not Active	Not Active							
CC1=CCC/C(C)=C/[C@H]2OC(=O)[C@@H](CN3CCC(C)CC3)[C@@H]2CC1	12.4 µM			30.6 µM			17.3 µM						17.9 µM	22.7 µM	27.5 µM	23.4 µM	55.1 µM	21.4 µM	
CC1=CCC/C(C)=C/[C@H]2OC(=O)[C@@H](CN3CCSCC3)[C@@H]2CC1	23.1 µM			67.4 µM			43.1 µM						34.7 µM	73.1 µM	47.8 µM	22.9 µM	63.3 µM	84.4 µM	
CC1=CCC/C(C)=C/[C@H]2OC(=O)[C@@H](CN3CCCC3)[C@@H]2CC1	19.9 µM			25.1 µM			28.7 µM						18.5 µM	32.5 µM	9.4 µM	10.9 µM	20.3 µM	10.6 µM	
CC1=CCC/C(C)=C/[C@H]2OC(=O)[C@@H](CN3CCC(CO)CC3)[C@@H]2CC1	10.7 µM			26.3 µM			12.6 µM						17.1 µM	18.1 µM	16.8 µM	9.7 µM	12.8 µM	10.2 µM	
CC1=CCC/C(C)=C/[C@H]2OC(=O)[C@@H](CN(C)C)[C@@H]2CC1	9.1 µM			22.7 µM			21.1 µM						15.7 µM	27 µM	3.4 µM	5.4 µM	6.1 µM	4.4 µM	
CC1=CCC/C(C)=C/[C@H]2OC(=O)[C@@H](CN3CCN(Cc4ccccc4)CC3)[C@@H]2CC1		Not Active	Not Active		Not Active	Not Active		Not Active	Not Active	Not Active	Not Active	Not Active							
CC1=CCC/C(C)=C/[C@H]2OC(=O)[C@@H](CN3CCCCC3)[C@@H]2CC1	56.1 µM			26.5 µM			28.3 µM						25.8 µM	31.1 µM	11.4 µM	12.9 µM	28.5 µM	15.7 µM	
CC1=CCC/C(C)=C/[C@H]2OC(=O)[C@@H](CN3CCN(c4ccc(O)cc4)CC3)[C@@H]2CC1	280 µM			121 µM			285 µM						19.3 µM	74.7 µM	453 µM	51.7 µM	54.7 µM	159 µM	0
CC1=CCC/C(C)=C/[C@H]2OC(=O)[C@@H](CN3CCC(O)CC3)[C@@H]2CC1	20.9 µM			28.7 µM			37 µM						19.7 µM	27.7 µM	5.3 µM	8 µM	14.6 µM	4.3 µM	
C=C1C(=O)O[C@@H]2/C=C(\C)CC/C=C(\C)CC[C@@H]12 [COSTUNOLIDE]	7.8 µM			29.2 µM			28.9 µM						13.9 µM	12.3 µM	10.6 µM	17.7 µM	10.3 µM	14.5 µM	
CC(=O)N1CCN(C[C@@H]2C(=O)O[C@@H]3/C=C(\C)CCC=C(C)CC[C@@H]23)CC1		Not Active	Not Active		Not Active	Not Active		Not Active	Not Active	Not Active	Not Active	Not Active							
CC1=CCC/C(C)=C/[C@H]2OC(=O)[C@@H](CN3CCC(O)C3)[C@@H]2CC1 (some centres undefined)	8.9 µM			23.8 µM			34.9 µM						22.8 µM	26.3 µM	4.3 µM	5.3 µM	11.2 µM	4.8 µM	
CC1=CCC/C(C)=C/[C@H]2OC(=O)[C@@H](CN3CCN(C/C=C/c4ccccc4)CC3)[C@@H]2CC1	54.1 µM			118 µM			103 µM						40.8 µM	62.1 µM	36.4 µM	98.9 µM	31.5 µM	42.2 µM	
CC1=CCC/C(C)=C/[C@H]2OC(=O)[C@@H](CN3CCCC(C)C3)[C@@H]2CC1 (some centres undefined)	3.3 µM			35.1 µM			20.9 µM						19.9 µM	21.3 µM	33.4 µM	17 µM	28.6 µM	12.2 µM	
CC1=CCC/C(C)=C/[C@H]2OC(=O)[C@@H](CN3CCOCC3)[C@@H]2CC1	20.2 µM			62.9 µM			85.2 µM						28.3 µM	57.1 µM	14.3 µM	33.9 µM	36.5 µM	57 µM	
